Screening data deposited in PubChem by Broad Institute.
Rows were chosen to be rich in hits. Some 2.6% of all compounds tested hit in one or more screens of this group.
Wnt act = Wnt/beta-catenin pathway activation. activation, % at 9.35 µM. Wnt/beta-catenin reporter cell assay, activator, plate reader. AID 743398. 300,000 compounds, 1.2% hits; in the data active = activation above about 30%, passing the limit was not always enough; inconclusive = no clear call, values can overlap the other calls
Vif imaging = HIV Vif inhibition. HEK293T cells, Vif self-association by quenched fluorescence, imaging, 24 h. inhibition, % at 7.49 µM. 340,000 compounds, 0.35% hits; in the data active = inhibition above about 50%, passing the limit was not always enough; inconclusive = no clear call, values can overlap the other calls; inactive = below about 31%
MITF TRPM1 HTS = MITF TRPM1 promoter activation in melanoma cells; activation, % at 12.5 µM; SK-MEL-5 TRPM1-promoter luciferase, 24 h; % of positive control, neutral wells = 0; 300,000 compounds, 0.75% hits;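 active = mean activation of at least 80% with every replicate also reaching 80%; inconclusive = mean reaches 80% but some replicate falls short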
XiGFP reactiv = activators of X-chromosome reactivation in mouse fibroblasts. XiGFP mouse fibroblasts, % GFP-positive cells imaging, 3 d; cells co-treated with 5-aza-dC sensitizer; scaled so ellipticine positive control = 100%. AID 743238. 360,000 compounds, 0.055% hits. activation, % at 7.58 µM;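 active = mean normalized replicate activation at least 10% and every replicate at or above 10%; inconclusive = only one of the two criteria met; inactive = mean below 10% and not all replicates reach 10%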
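Assay system – SV40-immortalized XiGFP fibroblast cells, line 68-5-11 · Buffer or medium – DMEM supplemented with 5-aza-dC as sensitizing agent · Dosing – one concentration, pinned · Benchmarks – positive control ellipticine, 6 µM final · Times – 3 days compound exposure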
esBAF inh = inhibitors of esBAF chromatin remodeling in mouse ES cells | reporter increase, % at 12.5 µM | Bmi1-luciferase knock-in reporter, 24 h; 100% = twice the neutral-well signal | AID 602393 | 350,000 compounds, 2% hits; in the data active = activation above about 40%; inconclusive = no clear call, values can overlap the other calls;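 also: a rise in the Bmi1 reporter signal indicates esBAF inhibition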
Numbers stand for hits; – = inactive; ? = inconclusive; · = no result shown.

SMILES | Wnt act | Vif imaging | MITF TRPM1 HTS | XiGFP reactiv | esBAF inh
c1ccc2c(c1)ncn2CCCCOc1ccc2c(c1)CCC2 | · | – | · | · | –
O=C(NC(Cc1nn[nH]n1)C(=O)OCc1ccccc1)OCc1ccccc1 (configuration not stated) | – | · | · | – | –
Cc1cc(C(=O)CSc2nnnn2C)c(C)n1-c1ccc2c(c1)OCCO2 | – | – | – | · | ·
Cc1ccc(S(=O)(=O)Nc2ccc3c(c2)C(=O)N([C@H](C)CO)C[C@H](C)[C@H](CN(C)C(=O)Nc2cccc4ccccc24)O3)cc1 | · | · | · | – | –
O=[N+]([O-])c1cccc(-c2nc(-c3ccccc3)no2)c1 | · | – | – | – | 73
Brc1ccc(-c2csc(/N=C/N3CCCC3)n2)cc1 | – | – | – | – | –
COc1cc(/C=N/Nc2ccccn2)ccc1OCC(C)C | – | – | 89.7 | – | ?
CC(C)n1nnnc1SCC(=O)N1N=C(c2cccs2)CC1c1cccs1 (configuration not stated) | – | – | – | – | 71
O=C(CN(C(=O)Cn1nnc(-c2ccc(F)cc2)n1)c1ccc(F)c(Cl)c1)NCC1CCCO1 (configuration not stated) | 41 | – | – | – | ·
Nc1ccc(C(=O)N/N=C/c2ccccc2)cc1 | – | – | 84 | · | ·
c1ccc(CSc2snnc2-c2ccccc2)cc1 | · | – | · | · | ?
C[C@@H]1CCCCO[C@H](CN(C)Cc2ccc3c(c2)OCO3)[C@H](C)CN([C@H](C)CO)C(=O)c2cc(NC(=O)Nc3ccccc3)ccc2O1 | · | · | · | – | –
CC(=O)c1cccc2c(O)c(C3=Nc4ccccc4C3=O)[nH]c12 | 40.3 | – | – | · | –
Cc1[nH]n(-c2cccc(Cl)c2)c(=O)c1C=NCc1ccco1 | – | – | 105 | – | ·
Cc1ccc(N2CN=c3s/c(=C\c4ccccn4)c(=O)n3C2)cc1 | – | – | – | · | 76.9
COc1cc(-c2cc(=O)c3c(O)c(OC)c(OC)c(O)c3o2)ccc1O | – | 62 | – | · | –
COc1ccc2c3c([nH]c2c1)[C@@H](CO)N(C(=O)Nc1ccc(F)cc1)CC31CN(Cc2ccccc2OC)C1 | · | · | · | – | ·
COc1ccc(-c2ccc(C(=O)NCc3ccccc3)c3occc23)c(C)c1 | – | ? | · | – | 50
O=C(CCCc1ccccc1)Nc1ccccc1[N+](=O)[O-] | – | – | – | – | 53
COc1cc(OC)c2c(=O)cc(-c3cccnc3)oc2c1 | – | – | – | – | –
COC(=O)c1ccc(-c2nc3ccc(C)cc3o2)cc1 | 55 | – | – | · | 52
CCCC(=O)Nc1ccc2c(c1)C(=O)N(C)[C@@H]1CC[C@H](CC(=O)NCCc3ccncc3)O[C@@H]1CO2 | · | · | · | – | –
CC(=O)NCCN=C(C)c1sc2ccccc2c1O | · | – | – | · | 41.0
N/C(=N\OC(=O)c1ccc(F)cc1)c1cccc([N+](=O)[O-])c1 | – | – | 87 | – | –
COc1cc([N+](=O)[O-])ccc1N=Nc1c(N)[nH]n(-c2ccccc2)c1=O | – | – | – | – | ·
SMILES | Wnt act | Vif imaging | MITF TRPM1 HTS | XiGFP reactiv | esBAF inh
O=C(O)COCc1nc2ccccc2s1 | – | – | – | – | –
O=C(COC(=O)c1ccccc1NC(=O)c1ccco1)NCCC1=CCCCC1 | · | – | – | · | 63.1
COCC(=O)Nc1ccc2c(c1)C(=O)N(C)C[C@@H](OC)[C@H](C)CN(C(C)=O)[C@H](C)CO2 | · | · | · | – | –
CO[C@@H]1CN(C)C(=O)c2ccc(NC(=O)C3CC3)cc2OC[C@@H](C)N(CC2CC2)C[C@@H]1C | · | · | · | – | –
Cc1ccc(Nc2nc(N)nc(CC#N)n2)cc1 | · | – | – | · | 69
c1ccc(-c2cc(-c3ccccc3)on2)cc1 | 42 | – | – | – | ·
O=c1[nH]c(-c2ccc(O)cc2)nc2scc(-c3cccs3)c12 | – | – | 114 | – | 61
CC1CCC(NC(=O)c2ccc3c(c2)OCO3)CC1 (configuration not stated) | – | – | – | – | –
CCn1c(C)nnc1SCC(=O)Nc1nccs1 | – | – | – | – | –
C[C@@H]1CCCCO[C@H](CN(C)C(=O)Nc2ccc3c(c2)OCO3)[C@H](C)CN([C@H](C)CO)C(=O)c2cc(NC(=O)NC3CCCCC3)ccc2O1 | · | · | · | – | –
C/C(CC(=O)NCc1ccccc1Cl)=N/NC(=O)c1ccccn1 | – | – | – | – | 44
O=[N+]([O-])c1cccc(C2=NC(c3ccccc3)CO2)c1 (configuration not stated) | ? | – | – | – | 45
C[C@H]1CN([C@@H](C)CO)C(=O)c2cc(NC(=O)CCCN(C)C)ccc2O[C@@H]1CN(C)S(=O)(=O)c1ccccc1 | · | · | · | – | –
COc1ccccc1C#Cc1cnc2c(c1)C(=O)N([C@@H](C)CO)C[C@H](C)[C@H](CN(C)C(C)=O)O2 | · | · | · | – | –
COCCN(CCOC)C(=O)c1cc2sc3ccccc3c2s1 | – | – | – | · | –
Cc1ccc(C(=O)NCC(=O)NC2CCCC2)cc1 | – | – | – | – | –
Cc1ccc(C(c2cc(Cl)c3cccnc3c2O)N2CCN(C)CC2)cc1 (configuration not stated) | · | 54 | – | · | –
Fc1ccc(F)c(NC(=S)NCCc2ccccc2)c1 | – | – | – | – | –
COc1cc(O)c(C(CC(=O)N2CCCC2)c2ccc(N(C)C)cc2)c(OC)c1 (configuration not stated) | – | 74 | – | – | –
C[C@H]1CN([C@@H](C)CO)C(=O)Cc2cc(NC(=O)CCC(F)(F)F)ccc2O[C@@H]1CN(C)S(=O)(=O)c1cn(C)cn1 | · | · | · | – | –
CC(=O)N(C)C[C@H]1Oc2ccc(N)cc2C(=O)N(C)C[C@H]1C | · | · | · | – | ·
Cc1cc(C)n(-c2ccc(C(=O)OCc3ccccc3)cc2)n1 | – | – | – | – | ·
O=C(C=Cc1ccccc1O)c1ccccc1O | – | – | – | – | 62.8
CC1(C)CC(=O)C(N=Nc2ccc(F)cc2)=C(O)C1 | 43.8 | – | – | – | ·
Cc1ccc(NC(=O)c2ccc3c(c2)nnn3C)cc1 | 39 | – | – | – | ·
SMILES | Wnt act | Vif imaging | MITF TRPM1 HTS | XiGFP reactiv | esBAF inh
O=C(O)C[C@@H]1C[C@H]2c3cc(NC(=O)NC4CCCC4)ccc3O[C@H]2[C@@H](CO)O1 | · | · | · | – | –
CCOc1ccc(-c2nc(CSc3nnc(N)s3)cs2)cc1OC | · | – | – | · | 47.5
O=C(C[C@H]1CC[C@@H]2[C@H](COC[C@H](O)CN2Cc2ccc3c(c2)OCO3)O1)Nc1ccc(-c2ccccc2)cc1 | · | · | · | – | –
CCCNC(=O)N1CC(=O)N2[C@H](CO)[C@@H](c3ccc(C#Cc4cccc(F)c4)cc3)[C@@H]2C1 | · | · | · | – | ·
Cc1ccc(C(=O)N/N=C\c2ccc(OC(=O)c3cccs3)cc2)cn1 | – | – | – | – | ·
Cc1noc(C)c1S(=O)(=O)Nc1ccc2c(c1)C(=O)N([C@@H](C)CO)C[C@@H](C)[C@@H](CN(C)S(=O)(=O)c1ccc(Cl)cc1)O2 | · | · | · | – | –
COc1cccc2sc3ccc(C#CC4(O)CCCCC4)cc3c(=O)c12 | – | – | 107 | – | –
S=C(Nc1ccc2nsnc2c1)N1CCCC1 | – | – | – | – | 81
Nc1nnc(SCCCOc2ccc(F)cc2)s1 | – | – | – | – | –
O=[N+]([O-])c1cccc(-c2nnc(-c3ccccc3)o2)c1 | 46 | – | – | – | ·
Cc1cccc(Oc2coc3cc(OC(=O)c4cc5ccccc5oc4=O)ccc3c2=O)c1 | · | – | – | · | 54
